Measurements: ChEMBL document CHEMBL3259629, “Discovery and optimization of piperidyl-1,2,3-triazole ureas as potent, selective, and in vivo-active inhibitors of α/β-hydrolase domain containing 6 (ABHD6)” (J Med Chem, 2013)
The source made the active and inactive calls. The rule behind the calls is not given here.

Legend:
[1] = molecular target: T1, Monoglyceride lipase (Mus musculus) (UniProt O35678); assay: Inhibition of MGLL in FP-rhodamine-labelled mouse brain membrane at 10 uM after 30 mins preincubated for 30 mins followed by HT-01 labelling measured after 30 mins by gel-based competitive ABPP assay; assay type: tissue-based
T1 sequence (whole entry): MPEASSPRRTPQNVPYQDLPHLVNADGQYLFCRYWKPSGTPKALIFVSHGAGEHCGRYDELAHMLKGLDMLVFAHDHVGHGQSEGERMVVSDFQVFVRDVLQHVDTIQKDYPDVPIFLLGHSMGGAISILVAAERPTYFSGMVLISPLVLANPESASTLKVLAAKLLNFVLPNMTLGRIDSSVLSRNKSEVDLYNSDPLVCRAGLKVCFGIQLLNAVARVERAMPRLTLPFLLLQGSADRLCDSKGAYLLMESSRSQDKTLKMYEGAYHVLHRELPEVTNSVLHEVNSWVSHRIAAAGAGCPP
How it was run: (§1)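 Mouse brain membrane proteome (1 mg/mL) preincubated with compound for 30 min at 37 °C, then labelled with FP-rhodamine or HT-01 (1 μM final) for 30 min at 37 °C. Quenched in SDS loading buffer, run on 10% SDS-PAGE and scanned for in-gel fluorescence. Bands assigned by gel migration.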

[2] = molecular target: T2, Monoacylglycerol lipase ABHD6 (Mus musculus) (UniProt Q8R2Y0); assay: Inhibition of ABHD6 in FP-rhodamine-labelled mouse brain membrane at 0.01 uM after 30 mins preincubated for 30 mins followed by HT-01 labelling measured after 30 mins by gel-based competitive ABPP assay; assay type: tissue-based; how it was run: as §1
T2 sequence (whole entry): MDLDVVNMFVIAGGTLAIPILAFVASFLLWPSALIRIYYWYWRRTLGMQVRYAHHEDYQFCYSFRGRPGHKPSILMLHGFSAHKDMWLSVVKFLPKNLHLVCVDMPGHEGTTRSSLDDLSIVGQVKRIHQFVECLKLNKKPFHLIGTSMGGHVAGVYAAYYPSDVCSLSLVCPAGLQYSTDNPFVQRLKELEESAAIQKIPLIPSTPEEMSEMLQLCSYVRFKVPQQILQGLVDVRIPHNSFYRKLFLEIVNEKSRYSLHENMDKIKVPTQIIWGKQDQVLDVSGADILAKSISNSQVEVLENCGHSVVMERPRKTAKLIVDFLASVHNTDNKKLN

[3] = molecular target: T3, Diacylglycerol lipase-beta (Mus musculus) (UniProt Q91WC9); assay: Inhibition of FP-rhodamine-labelled recombinant mouse DAGLbeta expressed in HEK293T cells at 100 nM preincubated for 30 mins followed by FP-rhodamine labelling measured after 30 mins by gel-based competitive ABPP assay; assay type: cell-based; conditions: HEK-293T
T3 sequence (whole entry): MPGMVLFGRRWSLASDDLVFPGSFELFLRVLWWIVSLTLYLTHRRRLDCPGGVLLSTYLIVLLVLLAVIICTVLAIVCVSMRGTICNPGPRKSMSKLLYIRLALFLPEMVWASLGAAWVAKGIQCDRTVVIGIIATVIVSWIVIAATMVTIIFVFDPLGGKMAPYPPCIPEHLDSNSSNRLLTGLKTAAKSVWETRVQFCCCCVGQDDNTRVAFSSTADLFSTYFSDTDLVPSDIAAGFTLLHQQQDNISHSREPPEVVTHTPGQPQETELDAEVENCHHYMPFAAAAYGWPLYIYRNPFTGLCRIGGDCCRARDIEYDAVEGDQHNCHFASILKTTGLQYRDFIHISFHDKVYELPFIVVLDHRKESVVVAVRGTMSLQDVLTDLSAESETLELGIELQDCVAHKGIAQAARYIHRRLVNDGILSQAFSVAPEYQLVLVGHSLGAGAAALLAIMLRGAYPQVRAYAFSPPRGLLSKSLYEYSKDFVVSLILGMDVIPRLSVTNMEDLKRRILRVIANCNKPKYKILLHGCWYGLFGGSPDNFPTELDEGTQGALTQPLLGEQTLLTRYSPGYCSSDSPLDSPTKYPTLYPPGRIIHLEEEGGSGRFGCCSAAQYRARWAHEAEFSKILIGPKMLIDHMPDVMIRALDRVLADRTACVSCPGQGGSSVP
How it was run: (§2)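 Mouse DAGLβ transiently overexpressed in HEK293T. Lysate diluted to 0.3 mg/mL in 50 mM HEPES pH 7.2, 100 mM NaCl, 5 mM CaCl₂, 0.1% Triton X-100, 10% DMSO. Compound preincubated 30 min at 37 °C, then 1 μM probe for 30 min at 37 °C, SDS-PAGE and in-gel fluorescence.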

[4] = molecular target: T3, Diacylglycerol lipase-beta (Mus musculus); assay: Inhibition of FP-rhodamine-labelled recombinant mouse DAGLbeta expressed in HEK293T cells at 10 uM preincubated for 30 mins followed by FP-rhodamine labelling measured after 30 mins by gel-based competitive ABPP assay; assay type: cell-based; conditions: HEK-293T; how it was run: as §2
[5] = molecular target: T2, Monoacylglycerol lipase ABHD6 (Mus musculus); assay: Inhibition of ABHD6 in FP-rhodamine-labelled mouse brain membrane at 10 nM preincubated for 30 mins followed by FP-rhodamine labelling measured after 30 mins by gel-based competitive ABPP assay; assay type: tissue-based; how it was run: as §1
[6] = molecular target: Acyl-protein thioesterase 2 (Mus musculus) (UniProt Q9WTL7); assay: Inhibition of FP-rhodamine-labelled recombinant mouse LYPLA2 at 10 uM preincubated for 30 mins followed by FP-rhodamine labelling measured after 30 mins by gel-based competitive ABPP assay
[7] = molecular target: T2, Monoacylglycerol lipase ABHD6 (Mus musculus); assay: Inhibition of ABHD6 in FP-rhodamine-labelled mouse brain membrane at 1 nM preincubated for 30 mins followed by FP-rhodamine labelling measured after 30 mins by gel-based competitive ABPP assay; assay type: tissue-based; how it was run: as §1
[8] = molecular target: Acyl-protein thioesterase 1 (Mus musculus) (UniProt P97823); assay: Inhibition of FP-rhodamine-labelled recombinant mouse LYPLA1 at 10 uM preincubated for 30 mins followed by FP-rhodamine labelling measured after 30 mins by gel-based competitive ABPP assay
[9] = molecular target: T3, Diacylglycerol lipase-beta (Mus musculus); assay: Inhibition of FP-rhodamine-labelled recombinant mouse DAGLbeta expressed in HEK293T cells at 1 uM preincubated for 30 mins followed by FP-rhodamine labelling measured after 30 mins by gel-based competitive ABPP assay; assay type: cell-based; conditions: HEK-293T; how it was run: as §2
[10] = molecular target: T4, Fatty-acid amide hydrolase 1 (Mus musculus) (UniProt O08914); assay: Inhibition of mouse brain FAAH at 10 uM after 30 mins by FP-rhodamine ABPP-based SDS-PAGE analysis relative to control
T4 sequence (whole entry): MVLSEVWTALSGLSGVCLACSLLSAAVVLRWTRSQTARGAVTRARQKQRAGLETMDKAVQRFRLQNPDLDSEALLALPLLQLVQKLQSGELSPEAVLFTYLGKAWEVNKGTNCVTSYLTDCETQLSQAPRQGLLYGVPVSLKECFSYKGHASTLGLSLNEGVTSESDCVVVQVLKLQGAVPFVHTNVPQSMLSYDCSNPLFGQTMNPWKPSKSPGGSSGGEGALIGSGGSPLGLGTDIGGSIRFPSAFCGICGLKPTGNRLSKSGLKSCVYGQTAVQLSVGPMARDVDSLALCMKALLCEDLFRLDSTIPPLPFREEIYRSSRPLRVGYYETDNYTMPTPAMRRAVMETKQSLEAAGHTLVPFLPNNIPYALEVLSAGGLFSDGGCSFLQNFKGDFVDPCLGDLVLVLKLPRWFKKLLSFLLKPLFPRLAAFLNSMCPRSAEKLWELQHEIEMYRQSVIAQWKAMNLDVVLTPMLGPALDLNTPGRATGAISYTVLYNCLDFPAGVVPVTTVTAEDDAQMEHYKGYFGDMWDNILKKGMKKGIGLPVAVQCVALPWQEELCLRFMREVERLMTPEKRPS

[11] = molecular target: T1, Monoglyceride lipase (Mus musculus); assay: Inhibition of mouse brain MGLL at 10 uM after 30 mins by FP-rhodamine ABPP-based mass spectrometry relative to control
[12] = molecular target: T4, Fatty-acid amide hydrolase 1 (Mus musculus); assay: Inhibition of FAAH in FP-rhodamine-labelled mouse brain membrane at 0.4 to 10 uM preincubated for 30 mins followed by FP-rhodamine labelling measured after 30 mins by gel-based competitive ABPP assay; assay type: tissue-based; how it was run: as §1
[13] = molecular target: T2, Monoacylglycerol lipase ABHD6 (Mus musculus); assay: Inhibition of ABHD6 in azide-rhodamine-labelled mouse Neuro2a cell membrane at 0.01 to 0.6 uM preincubated for 1 hr followed by azide-rhodamine labelling by SDS-PAGE-based in-gel fluorescence scanning assay
How it was run: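 Live Neuro2A cells (DMEM, 10% FBS) treated with compound for 1 hr at 37 °C, then lysed. The membrane proteome was conjugated to azide-rhodamine by click chemistry, resolved by SDS-PAGE and scanned for in-gel fluorescence.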

[14] = molecular target: T2, Monoacylglycerol lipase ABHD6 (Mus musculus); assay: Inhibition of ABHD6 in FP-rhodamine-labelled mouse brain membrane at 10 to 0.0032 uM preincubated for 30 mins followed by FP-rhodamine labelling measured after 30 mins by gel-based competitive ABPP assay; assay type: tissue-based; how it was run: as §1
[15] = molecular target: T2, Monoacylglycerol lipase ABHD6 (Mus musculus); assay: Inhibition of ABHD6 in HT-01-labelled mouse Neuro2a cell membrane at 0.003 to 0.6 uM preincubated for 30 mins followed by HT-01 labelling measured after 30 mins by gel-based competitive ABPP assay
How it was run: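 Neuro2A membrane proteome (1 mg/mL) preincubated with compound for 30 min at 37 °C, then labelled with HT-01 (1 μM, 30 min, 37 °C). SDS-PAGE and in-gel fluorescence scanning, with activity taken from integrated band intensity.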

Chain of Acyl-protein thioesterase 1 (Mus musculus) (P97823 whole entry): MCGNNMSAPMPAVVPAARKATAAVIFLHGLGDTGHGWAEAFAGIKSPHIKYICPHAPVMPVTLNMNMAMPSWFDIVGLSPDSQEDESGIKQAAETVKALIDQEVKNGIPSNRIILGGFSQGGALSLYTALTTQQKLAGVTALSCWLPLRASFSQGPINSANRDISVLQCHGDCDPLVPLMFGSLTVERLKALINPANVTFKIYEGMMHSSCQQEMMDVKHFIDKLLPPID
Chain of Acyl-protein thioesterase 2 (Mus musculus) (Q9WTL7 whole entry): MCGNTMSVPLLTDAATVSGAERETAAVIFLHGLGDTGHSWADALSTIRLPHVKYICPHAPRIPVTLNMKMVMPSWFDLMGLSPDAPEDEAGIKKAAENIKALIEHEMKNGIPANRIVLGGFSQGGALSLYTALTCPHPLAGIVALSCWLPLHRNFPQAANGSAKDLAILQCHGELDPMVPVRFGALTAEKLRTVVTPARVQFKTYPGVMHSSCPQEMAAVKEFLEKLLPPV

Row | Compound | inhibition [1] | inhibition [2] | inhibition [3] [%] | inhibition [4] [%] | inhibition [5] [%] | inhibition [6] | inhibition [7] [%] | inhibition [8] | inhibition [9] [%] | inhibition [10] | inhibition [11] | inhibition [12] | inhibition [13] | inhibition [14] | inhibition [15]
1 | O=C(N1CCCCC1c1ccccc1)n1cc(-c2ccc(-c3ccccc3CO)cc2)nn1 (racemic) | – | – | – | – | 98 | Active | 38 | Active | 0 | Active | – | – | – | – | –
2 | O=C(c1ccc(-c2ccc(-c3cn(C(=O)N4CCCCC4c4ccccc4)nn3)cc2)cc1)N1CCCCC1 (racemic) | – | – | – | – | 94 | Active | 35 | Active | 0 | – | – | – | – | – | –
3 | NC(=O)c1ccc(-c2ccc(-c3cn(C(=O)N4CCCCC4c4ccccc4)nn3)cc2)cc1 (racemic) | – | – | – | – | 27 | Active | 17 | Active | 0 | Active | – | – | – | – | –
4 | COc1ccccc1-c1ccc(-c2cn(C(=O)N3CCCCC3c3ccccc3)nn2)cc1 (racemic) | Active | Active | 14 | 70 | 82 | – | – | – | – | Active | Active | – | – | – | –
5 | C#CCOCCCc1ccc(C2CCCCN2C(=O)n2cc(-c3ccc(-c4ccc(OC)cc4)cc3)nn2)cc1 (racemic) | – | – | – | – | – | – | – | – | – | – | – | Active | Active | Active | Active
6 | O=C(N1CCCCC1c1ccccc1)n1cc(-c2ccc(-c3ccc(CO)cc3)cc2)nn1 (racemic) | – | – | – | – | 47 | Active | 18 | Active | 0 | Active | – | – | – | – | –

The remaining lines, values ahead:

Row | inhibition [1] | inhibition [2] | inhibition [3] [%] | inhibition [4] [%] | inhibition [5] [%] | inhibition [6] | inhibition [7] [%] | inhibition [8] | inhibition [9] [%] | inhibition [10] | inhibition [11] | inhibition [12] | inhibition [13] | inhibition [14] | inhibition [15] | Compound
7 | Active | Active | 37 | 91 | 91 | – | – | – | – | – | – | – | – | – | – | O=C(N1CCCCC1Cc1ccccc1)n1cc(-c2ccc(-c3cccc(CO)c3)cc2)nn1 (racemic)
8 | – | – | – | – | 94 | – | 33 | – | 4 | Active | – | – | – | – | – | O=C(O)c1cccc(-c2ccc(-c3cn(C(=O)N4CCCCC4CCc4ccccc4)nn3)cc2)c1 (racemic)
9 | Active | Active | 15 | 58 | 79 | – | – | – | – | – | – | – | – | – | – | O=C(c1ccc(-c2ccc(-c3cn(C(=O)N4CCCCC4Cc4ccccc4)nn3)cc2)cc1)N1CCCCC1 (racemic)
10 | Active | Active | 66 | 100 | 89 | – | – | – | – | – | Active | – | – | – | – | COc1ccccc1-c1ccc(-c2cn(C(=O)N3CCCCC3Cc3ccccc3)nn2)cc1 (racemic)
11 | Active | Active | 0 | 0 | 30 | – | – | – | – | Active | – | – | – | – | – | COc1ccc(-c2ccc(-c3cn(C(=O)N4CCCCC4c4ccccc4)nn3)cc2)cc1 (racemic)
